pIC50: −log10 of the molar value.
Assays:
Human betaherpesvirus 5 [1] = test: In vitro antiviral activity against HCMV (Towne strain) in HFF (human fibroblast) cells.; assay type: functional, organism-based; conditions: Human betaherpesvirus 5, HFF
Method in brief: (§1)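 HFF monolayers in 24-well dishes infected with about 100 PFU HCMV/cm2 of cell sheet. After adsorption, compound in growth medium added to duplicate wells at four to eight concentrations. Incubated 7 days at 37 °C, fixed and stained with crystal violet, microscopic plaques counted. Percent plaque reduction against no-drug wells regressed on log concentration to give IC50.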

Human betaherpesvirus 5 [2] = test: Antiviral activity was determined against Towne strain of HCMV by Plaque and yield reduction test; assay type: functional
HFF = test: Visual cytotoxicity was scored on Human foreskin fibroblasts (HFF cells) at the time of plaque enumeration.; assay type: functional, cell-based
Method in brief: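 Stationary HFF cells from the plaque assays, not affected by virus, inspected microscopically for cytotoxicity at the time of plaque counting.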

Human alphaherpesvirus 1 [3] = test: In vitro antiviral activity against HSV-1 virus in BSC-1 (monkey kidney) cells.; assay type: functional, organism-based; conditions: Human alphaherpesvirus 1, BSC-1
Method in brief: (§2)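 BSC-1 cells, 10 000/well in MEM(E) with 10% calf serum, incubated overnight at 37 °C. Drug added in quadruplicate together with HSV-1 KOS at 100 PFU/well and incubated 3 days. Read-out by ELISA with HRP-conjugated rabbit anti-HSV-1 and TMB substrate, absorbance at 450 and 570 nm. Percent absorbance reduction against virus-only wells regressed on log concentration for IC50.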

KB = test: In vitro inhibition of KB (human carcinoma) cell growth.; assay type: functional, cell-based
Method in brief: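 KB cells, 3000–5000/well, incubated overnight at 37 °C. Compound added in quadruplicate at six to eight concentrations for 48 h (about two population doublings). Cells fixed in 95% ethanol, stained with 0.1% crystal violet, dye eluted with acidified ethanol and read at 570 nm. IC50 from regression against log concentration.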

L1210 [4] = test: Effect of initial screen concentration of 100 uM on the growth of L1210 Murine Leukemia cells; assay type: functional, Mus musculus
Method in brief: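 L1210 mouse leukemia cells in RPMI 1640 with 10% heat-inactivated horse serum, 2000 cells/well. Compound added the next day and incubated 3 days. Growth read by MTS tetrazolium reduction optical density as percent of control. Screen at 100 µM, or the solubility limit; value is the mean of two or three experiments.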

L1210 [5] = test: concentration required to decrease the cell density in the treated cultures to one-half of the control was measured on L1210 murine Leukemia cells (in vitro); assay type: functional, cell-based; conditions: Mus musculus
Method in brief: (§3)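 L1210 cells, 2000/well, given compound the day after plating and incubated 3 days; cell density read by MTS reduction. Concentration–response in two independent experiments. IC50 is the concentration that halves cell density relative to control, averaged over the two experiments.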

L1210 [6] = test: concentration required to decrease the cell density in the treated cultures to one-half of the control was measured on L1210 murine Leukemia cells (in vitro); c=No significant growth inhibition observed atthe initial screen concentration; assay type: functional, cell-based, Mus musculus
L1210 [7] = test: Effect of initial screen concentration of 10 uM on the growth of L1210 Murine Leukemia cells
Human betaherpesvirus 5 [8] = test: In vitro reduction in yield of Towne strain of HCMV in HFF (human fibroblast) cells.; assay type: functional; conditions: Human betaherpesvirus 5, HFF
Method in brief: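 HFF in 96-well plates infected with HCMV Towne at MOI 0.5-1 PFU/cell. After adsorption, compound given in duplicate, serially diluted 1:3 from 100 to 0.14 µM. After 7 days at 37 °C, one freeze-thaw cycle, then progeny titred by 1:3 serial dilution on fresh HFF monolayers with plaque counts. IC90 taken from regression of percent inhibition against log concentration.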

L1210 [9] = test: concentration required to decrease the cell density in the treated cultures to one-half of the control was measured on L1210 murine Leukemia cells (in vitro) (The highest concentration tested); assay type: functional, cell-based; conditions: Mus musculus; method in brief: as §3
Human alphaherpesvirus 1 [10] = test: Antiviral activity was determined against Herpes simplex virus-1 by ELISA test (IC50 not reached at the noted concentration tested); assay type: functional, organism-based; method in brief: as §2
L1210 [11] = test: Effect of initial screen concentration of 1 uM on the growth of L1210 Murine Leukemia cells
Human betaherpesvirus 5 [12] = test: Antiviral activity was determined against AD169 strain of HCMV by Plaque and yield reduction test; assay type: functional, organism-based; method in brief: as §1
Human betaherpesvirus 5 [13] = test: Antiviral activity was determined against Towne strain of HCMV by Plaque and yield reduction test (Averaged results from duplicate or triplicate experiments); assay type: functional

SMILES | pIC50 (Human betaherpesvirus 5 [1]) | IC90 (Human betaherpesvirus 5 [2]) | pIC50 (HFF) | pIC50 (Human alphaherpesvirus 1 [3]) | pIC50 (KB) | Control (L1210 [4]) | pIC50 (L1210 [5]) | IC50 (L1210 [6]) | Control (L1210 [7]) | IC90 (Human betaherpesvirus 5 [8]) | pIC50 (L1210 [9]) | pIC50 (Human alphaherpesvirus 1 [10]) | Control (L1210 [11]) | pIC50 (Human betaherpesvirus 5 [12]) | IC90 (Human betaherpesvirus 5 [13])
[N-]=[N+]=NC[C@H]1OC(n2c(Cl)nc3cc(Cl)c(Cl)cc32)[C@H](O)[C@@H]1O (some centres undefined) | 5.82 | 0.6 µM | 4.49 | < 4.00 | 4.15 | 29% | 4.10 |  |  |  |  |  |  |  | 
CCCCOC[C@H]1O[C@@H](n2c(Cl)nc3cc(Cl)c(Cl)cc32)[C@H](OC(C)=O)[C@@H]1OC(C)=O | 4.68 |  | 4.18 | < 4.00 | < 4.00 |  |  | No significant growth | 92% |  |  |  |  |  | 
OC[C@H]1O[C@@H](n2c(Cl)nc3cc(Cl)c(Cl)cc32)[C@H](O)[C@@H]1O | 5.55 |  |  | 3.99 |  | 76% | < 4.00 |  |  | 1.3 µM |  |  |  |  | 
CCOC[C@H]1O[C@@H](n2c(Cl)nc3cc(Cl)c(Cl)cc32)[C@H](OC(C)=O)[C@@H]1OC(C)=O | 5.37 |  | 4.48 | < 4.00 | 4.22 |  |  |  | 83% |  | < 5.00 |  |  |  | 
CC(=O)OC1C(CN=[N+]=[N-])OC(n2c(Cl)nc3cc(Cl)c(Cl)cc32)C1OC(C)=O (centres undefined) | 5.82 |  | 4.49 | < 4.00 | 4.15 |  |  | No significant growth | 110% |  |  |  |  |  | 
COC[C@H]1O[C@@H](n2c(Cl)nc3cc(Cl)c(Cl)cc32)[C@H](OC(C)=O)[C@@H]1OC(C)=O | 5.55 |  | 4.59 |  | 4.10 |  |  | No significant growth |  |  |  | < 4.00 | 95% |  | 
CC(=O)OC1C(CCl)OC(n2c(Cl)nc3cc(Cl)c(Cl)cc32)C1OC(C)=O (centres undefined) | 5.85 |  | 4.49 | < 4.00 | 4.05 |  |  | No significant growth | 96% | 0.31 µM |  |  |  |  | 
CCCCOC[C@H]1OC(n2c(Cl)nc3cc(Cl)c(Cl)cc32)[C@H](O)[C@@H]1O (some centres undefined) | 4.85 |  | 4.49 | < 4.00 | 4.22 | 64% | < 4.00 |  |  |  |  |  |  |  | 
COC[C@H]1OC(n2c(Cl)nc3cc(Cl)c(Cl)cc32)[C@H](O)[C@@H]1O (some centres undefined) | 5.52 |  | 4.49 | < 4.00 | 4.05 | 4% | 4.22 |  |  | 2 µM |  |  |  |  | 
CC(=O)OC1C(CBr)OC(n2c(Cl)nc3cc(Cl)c(Cl)cc32)C1OC(C)=O (centres undefined) | 5.57 |  | 4.49 | < 4.00 | 4.22 | 94% |  | No significant growth |  |  |  |  |  |  | 
CC(=O)OC1C(CF)OC(n2c(Cl)nc3cc(Cl)c(Cl)cc32)C1OC(C)=O (centres undefined) | 6.22 |  | 4.49 | < 4.00 | 4.00 |  |  | No significant growth | 122% | 0.19 µM |  |  |  |  | 
CC(=O)OC1C(CI)OC(n2c(Cl)nc3cc(Cl)c(Cl)cc32)C1OC(C)=O (centres undefined) | 5.57 |  | 4.49 | < 4.00 | 4.22 |  |  |  |  |  |  |  |  |  | 
CC1(C)OC2C(CCl)OC(n3c(Cl)nc4cc(Cl)c(Cl)cc43)C2O1 (centres undefined) | 4.85 |  | 4.49 | < 4.00 | 4.00 |  |  |  |  |  |  |  |  |  | 
CC1(C)OC2C(CN=[N+]=[N-])OC(n3c(Cl)nc4cc(Cl)c(Cl)cc43)C2O1 (centres undefined) | 4.96 |  | 4.49 |  |  |  |  |  |  |  |  |  |  |  | 
O[C@@H]1[C@@H](CF)OC(n2c(Cl)nc3cc(Cl)c(Cl)cc32)[C@@H]1O (some centres undefined) | 6.30 |  | 4.49 | < 4.00 | < 4.00 | 81% | < 4.00 |  |  | 0.22 µM |  |  |  |  | 
Nc1nc2c(ncn2COC(CO)CO)c(=O)[nH]1 [GANCICLOVIR] | 5.13 |  | < 4.00 | 5.46 | < 4.00 |  |  |  |  | 1.6 µM |  |  |  |  | 
O[C@@H]1[C@@H](CI)OC(n2c(Cl)nc3cc(Cl)c(Cl)cc32)[C@@H]1O (some centres undefined) | 5.49 |  | 4.49 | < 4.00 |  |  |  |  |  |  |  |  |  | 5.54 | 
CCOC[C@H]1OC(n2c(Cl)nc3cc(Cl)c(Cl)cc32)[C@H](O)[C@@H]1O (some centres undefined) | 5.34 |  | 4.59 | < 4.00 | 4.10 | 9% | 4.23 |  |  |  |  |  |  |  | 
O[C@@H]1[C@@H](CBr)OC(n2c(Cl)nc3cc(Cl)c(Cl)cc32)[C@@H]1O (some centres undefined) | 5.82 |  | 4.49 | < 4.00 | 4.05 | 54% | 4.00 |  |  | 0.5 µM |  |  |  |  | 
CSCC1OC(n2c(Cl)nc3cc(Cl)c(Cl)cc32)C(OC(C)=O)C1OC(C)=O (centres undefined) | 5.32 |  | 4.49 | < 4.00 |  |  |  |  |  |  |  |  |  |  | 
O[C@@H]1[C@@H](CCl)OC(n2c(Cl)nc3cc(Cl)c(Cl)cc32)[C@@H]1O (some centres undefined) | 6.00 |  | 4.49 | < 4.00 | 4.05 | 73% | < 4.00 |  |  |  |  |  |  |  | 0.52 µM
CSC[C@H]1OC(n2c(Cl)nc3cc(Cl)c(Cl)cc32)[C@H](O)[C@@H]1O (some centres undefined) | 5.35 |  | 4.49 | < 4.00 | < 4.00 | 73% | < 4.00 |  |  |  |  |  |  |  | 
